What was measured:
Format in all cases: toxicity, cell-based
Fibroblast = assay: Incucyte cell viability with human fibroblast; conditions: 10 µM, compound concentration 10 uM; also: filed as whole numbers so only -1 and 0 and 1 occur
U2OS [1] = assay: Incucyte cell viability with U2OS; conditions: human, 10 µM, compound concentration 10 uM; also: filed as whole numbers so only -1 and 0 and 1 occur
U2OS [2] = assay: Multiplex assay against U2OS; conditions: human
Outline: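 Phenotypes for tubulin, mitochondrial mass and membrane permeability are expressed as per cents of healthy-nucleus cells. Cells were stained live at seeding with Hoechst33342, BioTracker Green Microtubule Cytoskeleton Dye, MitoTracker Red and Annexin V Alexa Fluor 680, then imaged after compound addition on a CQ1 microscope at 37°C and 5% CO2. Machine-learning gating in CellPathfinder separated Hoechst high-intensity objects from normal cells, divided normal cells by nuclear state (healthy, pyknosed, fragmented) and divided pyknosed cells into mitotic or apoptotic.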

HEK-293T = assay: Incucyte cell viability with HEK293T; conditions: human, 10 µM, compound concentration 10 uM; also: filed as whole numbers so only -1 and 0 and 1 occur
[3] = 0 h, replicate number 1, timepoint 0 hours
[4] = 6 h, replicate number 1, timepoint 6 hours
[5] = 12 h, replicate number 1, timepoint 12 hours
[6] = 18 h, replicate number 1, timepoint 18 hours
[7] = 24 h, replicate number 1, timepoint 24 hours
[8] = 12 h, 1 µM, compound concentration 1 uM, replicate 1
[9] = 12 h, 1 µM, compound concentration 1 uM, replicate 2
[10] = 12 h, 10 µM, compound concentration 10 uM, replicate 1
[11] = 12 h, 10 µM, compound concentration 10 uM, replicate 2
[12] = 24 h, 1 µM, compound concentration 1 uM, replicate 1
[13] = 24 h, 1 µM, compound concentration 1 uM, replicate 2
[14] = 24 h, 10 µM, compound concentration 10 uM, replicate 1
[15] = 24 h, 10 µM, compound concentration 10 uM, replicate 2
[16] = 48 h, 1 µM, compound concentration 1 uM, replicate 1
[17] = 48 h, 1 µM, compound concentration 1 uM, replicate 2
[18] = 48 h, 10 µM, compound concentration 10 uM, replicate 1
[19] = 48 h, 10 µM, compound concentration 10 uM, replicate 2

CC(Cc1ccc(O)c(O)c1)C(C)Cc1ccc(O)c(O)c1 (centres undefined) [NORDIHYDROGUAIARETIC ACID]
Growth Rate (Fibroblast; [3]): 0 | Growth Rate (Fibroblast; [4]): 0 | Growth Rate (Fibroblast; [5]): 0 | Growth Rate (Fibroblast; [6]): 0 | Growth Rate (Fibroblast; [7]): 0 | Growth Rate (U2OS [1]; [3]): 0 | Growth Rate (U2OS [1]; 6 h, replicate number 2, timepoint 6 hours): 0 | Growth Rate (U2OS [1]; [5]): 0 | Growth Rate (U2OS [1]; [6]): 0 | Growth Rate (U2OS [1]; [7]): 0 | Population Apoptotic (%) (U2OS [2]; [8]): 64% | Population Fragmented Nuclei (%) (U2OS [2]; [8]): 11% | Population Healthy Nuclei (%) (U2OS [2]; [8]): 75% | Population Hoechst High Intensity Objects (%) (U2OS [2]; [8]): 8% | Population Membrane Permeable-Phenotype (%) (U2OS [2]; [8]): 3% | Population Mitochondria Different-Phenotype (%) (U2OS [2]; [8]): 8% | Population Mitotic Cells (%) (U2OS [2]; [8]): 35% | Population Normal (%) (U2OS [2]; [8]): 91% | Population Pyknosed Nuclei (%) (U2OS [2]; [8]): 12% | Population Tubulin-Different-Phenotype (%) (U2OS [2]; [8]): 10% | Population Apoptotic (%) (U2OS [2]; [9]): 0% | Population Fragmented Nuclei (%) (U2OS [2]; [9]): 3% | Population Healthy Nuclei (%) (U2OS [2]; [9]): 93% | Population Hoechst High Intensity Objects (%) (U2OS [2]; [9]): 15% | Population Membrane Permeable-Phenotype (%) (U2OS [2]; [9]): 0% | Population Mitochondria Different-Phenotype (%) (U2OS [2]; [9]): 1% | Population Mitotic Cells (%) (U2OS [2]; [9]): 100% | Population Normal (%) (U2OS [2]; [9]): 84% | Population Pyknosed Nuclei (%) (U2OS [2]; [9]): 3% | Population Tubulin-Different-Phenotype (%) (U2OS [2]; [9]): 25% | Population Apoptotic (%) (U2OS [2]; [10]): 35% | Population Fragmented Nuclei (%) (U2OS [2]; [10]): 19% | Population Healthy Nuclei (%) (U2OS [2]; [10]): 64% | Population Hoechst High Intensity Objects (%) (U2OS [2]; [10]): 14% | Population Membrane Permeable-Phenotype (%) (U2OS [2]; [10]): 7% | Population Mitochondria Different-Phenotype (%) (U2OS [2]; [10]): 12% | Population Mitotic Cells (%) (U2OS [2]; [10]): 64% | Population Normal (%) (U2OS [2]; [10]): 85% | Population Pyknosed Nuclei (%) (U2OS [2]; [10]): 16% | Population Tubulin-Different-Phenotype (%) (U2OS [2]; [10]): 30% | Population Apoptotic (%) (U2OS [2]; [11]): 0% | Population Fragmented Nuclei (%) (U2OS [2]; [11]): 2% | Population Healthy Nuclei (%) (U2OS [2]; [11]): 91% | Population Hoechst High Intensity Objects (%) (U2OS [2]; [11]): 6% | Population Membrane Permeable-Phenotype (%) (U2OS [2]; [11]): 2% | Population Mitochondria Different-Phenotype (%) (U2OS [2]; [11]): 10% | Population Mitotic Cells (%) (U2OS [2]; [11]): 100% | Population Normal (%) (U2OS [2]; [11]): 93% | Population Pyknosed Nuclei (%) (U2OS [2]; [11]): 5% | Population Tubulin-Different-Phenotype (%) (U2OS [2]; [11]): 38% | Population Apoptotic (%) (U2OS [2]; [12]): 45% | Population Fragmented Nuclei (%) (U2OS [2]; [12]): 12% | Population Healthy Nuclei (%) (U2OS [2]; [12]): 78% | Population Hoechst High Intensity Objects (%) (U2OS [2]; [12]): 7% | Population Membrane Permeable-Phenotype (%) (U2OS [2]; [12]): 4% | Population Mitochondria Different-Phenotype (%) (U2OS [2]; [12]): 7% | Population Mitotic Cells (%) (U2OS [2]; [12]): 54% | Population Normal (%) (U2OS [2]; [12]): 92% | Population Pyknosed Nuclei (%) (U2OS [2]; [12]): 8% | Population Tubulin-Different-Phenotype (%) (U2OS [2]; [12]): 11% | Population Apoptotic (%) (U2OS [2]; [13]): 0% | Population Fragmented Nuclei (%) (U2OS [2]; [13]): 2% | Population Healthy Nuclei (%) (U2OS [2]; [13]): 94% | Population Membrane Permeable-Phenotype (%) (U2OS [2]; [13]): 0% | Population Mitochondria Different-Phenotype (%) (U2OS [2]; [13]): 8% | Population Mitotic Cells (%) (U2OS [2]; [13]): 100% | Population Pyknosed Nuclei (%) (U2OS [2]; [13]): 2% | Population Tubulin-Different-Phenotype (%) (U2OS [2]; [13]): 23% | Population Apoptotic (%) (U2OS [2]; [14]): 61% | Population Fragmented Nuclei (%) (U2OS [2]; [14]): 18% | Population Healthy Nuclei (%) (U2OS [2]; [14]): 68% | Population Hoechst High Intensity Objects (%) (U2OS [2]; [14]): 14% | Population Membrane Permeable-Phenotype (%) (U2OS [2]; [14]): 10% | Population Mitochondria Different-Phenotype (%) (U2OS [2]; [14]): 15% | Population Mitotic Cells (%) (U2OS [2]; [14]): 38% | Population Normal (%) (U2OS [2]; [14]): 85% | Population Pyknosed Nuclei (%) (U2OS [2]; [14]): 12% | Population Tubulin-Different-Phenotype (%) (U2OS [2]; [14]): 59% | Population Apoptotic (%) (U2OS [2]; [15]): 16% | Population Fragmented Nuclei (%) (U2OS [2]; [15]): 2% | Population Healthy Nuclei (%) (U2OS [2]; [15]): 90% | Population Hoechst High Intensity Objects (%) (U2OS [2]; [15]): 5% | Population Membrane Permeable-Phenotype (%) (U2OS [2]; [15]): 1% | Population Mitochondria Different-Phenotype (%) (U2OS [2]; [15]): 9% | Population Mitotic Cells (%) (U2OS [2]; [15]): 83% | Population Normal (%) (U2OS [2]; [15]): 94% | Population Pyknosed Nuclei (%) (U2OS [2]; [15]): 7% | Population Tubulin-Different-Phenotype (%) (U2OS [2]; [15]): 61% | Population Apoptotic (%) (U2OS [2]; [16]): 43% | Population Fragmented Nuclei (%) (U2OS [2]; [16]): 9% | Population Healthy Nuclei (%) (U2OS [2]; [16]): 81% | Population Hoechst High Intensity Objects (%) (U2OS [2]; [16]): 2% | Population Membrane Permeable-Phenotype (%) (U2OS [2]; [16]): 2% | Population Mitochondria Different-Phenotype (%) (U2OS [2]; [16]): 18% | Population Mitotic Cells (%) (U2OS [2]; [16]): 56% | Population Normal (%) (U2OS [2]; [16]): 97% | Population Pyknosed Nuclei (%) (U2OS [2]; [16]): 8% | Population Tubulin-Different-Phenotype (%) (U2OS [2]; [16]): 14% | Population Apoptotic (%) (U2OS [2]; [17]): 20% | Population Fragmented Nuclei (%) (U2OS [2]; [17]): 8% | Population Healthy Nuclei (%) (U2OS [2]; [17]): 86% | Population Hoechst High Intensity Objects (%) (U2OS [2]; [17]): 6% | Population Membrane Permeable-Phenotype (%) (U2OS [2]; [17]): 4% | Population Mitochondria Different-Phenotype (%) (U2OS [2]; [17]): 9% | Population Mitotic Cells (%) (U2OS [2]; [17]): 80% | Population Normal (%) (U2OS [2]; [17]): 93% | Population Pyknosed Nuclei (%) (U2OS [2]; [17]): 5% | Population Tubulin-Different-Phenotype (%) (U2OS [2]; [17]): 30% | Population Apoptotic (%) (U2OS [2]; [18]): 72% | Population Fragmented Nuclei (%) (U2OS [2]; [18]): 15% | Population Healthy Nuclei (%) (U2OS [2]; [18]): 74% | Population Hoechst High Intensity Objects (%) (U2OS [2]; [18]): 9% | Population Membrane Permeable-Phenotype (%) (U2OS [2]; [18]): 6% | Population Mitochondria Different-Phenotype (%) (U2OS [2]; [18]): 18% | Population Mitotic Cells (%) (U2OS [2]; [18]): 27% | Population Normal (%) (U2OS [2]; [18]): 90% | Population Pyknosed Nuclei (%) (U2OS [2]; [18]): 9% | Population Tubulin-Different-Phenotype (%) (U2OS [2]; [18]): 76% | Population Apoptotic (%) (U2OS [2]; [19]): 66% | Population Fragmented Nuclei (%) (U2OS [2]; [19]): 1% | Population Healthy Nuclei (%) (U2OS [2]; [19]): 92% | Population Hoechst High Intensity Objects (%) (U2OS [2]; [19]): 6% | Population Membrane Permeable-Phenotype (%) (U2OS [2]; [19]): 4% | Population Mitochondria Different-Phenotype (%) (U2OS [2]; [19]): 16% | Population Mitotic Cells (%) (U2OS [2]; [19]): 33% | Population Normal (%) (U2OS [2]; [19]): 93% | Population Pyknosed Nuclei (%) (U2OS [2]; [19]): 6% | Population Tubulin-Different-Phenotype (%) (U2OS [2]; [19]): 77% | Growth Rate (HEK-293T; [3]): 1 | Growth Rate (HEK-293T; 0 h, replicate number 2, timepoint 0 hours): 0 | Growth Rate (HEK-293T; [4]): 0 | Growth Rate (HEK-293T; [5]): 0 | Growth Rate (HEK-293T; [6]): 0 | Growth Rate (HEK-293T; [7]): 0

Reference: ChEMBL document CHEMBL4689842, “EUbOPEN Chemogenomics Library wave 1” (2021)
